Reference: ChEMBL document CHEMBL4229514, “Synthesis and biological evaluation of novel benzofuroxan-based pyrrolidine hydroxamates as matrix metalloproteinase inhibitors with nitric oxide releasing activity” (Bioorg Med Chem, 2018)
Active and inactive are the calls of the source. The rule behind the calls is not given here.

Columns and labels:
[1] = molecular target: 72 kDa type IV collagenase (Homo sapiens, UniProt P08253); assay: Inhibition of recombinant human MMP2 catalytic domain (Tyr110 to Asp452 residues) preincubated for 45 mins followed by […] substrate addition by fluorescence assay
72 kDa type IV collagenase, sequence (P08253 whole entry, the tested form may be a part): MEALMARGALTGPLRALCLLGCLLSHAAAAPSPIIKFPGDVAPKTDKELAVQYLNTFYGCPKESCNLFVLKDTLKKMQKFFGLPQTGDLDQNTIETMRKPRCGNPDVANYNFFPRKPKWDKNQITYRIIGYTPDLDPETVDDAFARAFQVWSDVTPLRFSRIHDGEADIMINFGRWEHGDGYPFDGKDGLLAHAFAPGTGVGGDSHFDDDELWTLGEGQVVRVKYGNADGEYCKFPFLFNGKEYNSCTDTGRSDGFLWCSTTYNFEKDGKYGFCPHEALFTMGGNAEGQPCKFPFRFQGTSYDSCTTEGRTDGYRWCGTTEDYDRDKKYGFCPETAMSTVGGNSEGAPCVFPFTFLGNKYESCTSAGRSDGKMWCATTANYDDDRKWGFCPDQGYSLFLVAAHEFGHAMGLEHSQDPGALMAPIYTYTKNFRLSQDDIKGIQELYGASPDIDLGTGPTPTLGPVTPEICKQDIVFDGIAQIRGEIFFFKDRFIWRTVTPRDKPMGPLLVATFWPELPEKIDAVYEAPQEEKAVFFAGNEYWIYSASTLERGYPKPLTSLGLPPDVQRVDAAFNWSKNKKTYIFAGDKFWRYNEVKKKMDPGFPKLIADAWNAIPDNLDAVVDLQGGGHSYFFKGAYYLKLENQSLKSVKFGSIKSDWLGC
Summary of the method: (§1)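 Fluorometric kit assay: enzyme added to assay buffer equilibrated to 37 °C, then inhibitor (NNGH as kit control) added and preincubated 45 min at 37 °C; fluorogenic substrate added to start reaction; fluorescence read at Ex/Em 328/420 nm.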

[2] = molecular target: Matrix metalloproteinase-9 (Homo sapiens, UniProt P14780); assay: Inhibition of recombinant human MMP9 (Phe107 to Pro449 residues) expressed in Escherichia coli preincubated for 45 mins followed by […] substrate addition by fluorescence assay; summary of the method: as §1
Matrix metalloproteinase-9, sequence (P14780 whole entry): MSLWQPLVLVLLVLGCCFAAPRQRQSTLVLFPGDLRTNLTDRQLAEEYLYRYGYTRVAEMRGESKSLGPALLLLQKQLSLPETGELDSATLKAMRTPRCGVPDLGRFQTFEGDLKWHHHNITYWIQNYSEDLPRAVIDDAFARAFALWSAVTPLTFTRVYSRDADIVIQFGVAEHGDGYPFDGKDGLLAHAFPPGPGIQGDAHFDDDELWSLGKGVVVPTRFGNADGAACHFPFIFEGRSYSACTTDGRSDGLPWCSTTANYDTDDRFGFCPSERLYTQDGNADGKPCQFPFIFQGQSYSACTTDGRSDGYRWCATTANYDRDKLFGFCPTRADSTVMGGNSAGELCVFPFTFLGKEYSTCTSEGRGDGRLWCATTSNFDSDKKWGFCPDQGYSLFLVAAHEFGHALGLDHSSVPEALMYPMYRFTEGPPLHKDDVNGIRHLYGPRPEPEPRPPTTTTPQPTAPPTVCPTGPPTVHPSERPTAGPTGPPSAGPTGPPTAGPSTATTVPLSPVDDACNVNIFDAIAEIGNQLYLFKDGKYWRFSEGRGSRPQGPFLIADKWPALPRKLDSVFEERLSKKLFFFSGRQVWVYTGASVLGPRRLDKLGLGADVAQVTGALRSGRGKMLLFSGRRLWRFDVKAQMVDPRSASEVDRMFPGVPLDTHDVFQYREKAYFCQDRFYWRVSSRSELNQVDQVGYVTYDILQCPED

A549 = assay: Antiproliferative activity against human A549 cells after 48 hrs by MTT assay; assay type: functional, cell-based; details: A549, 48 h
Summary of the method: (§2)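 Cells grown in RPMI1640 with 10% FBS at 37 °C, 5% CO₂; plated 5000 per well, 4 h attachment, then exposed to a range of compound concentrations for 48 h. 0.5% MTT added for 4 h, formazan dissolved in DMSO, absorbance read at 570 nm.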

[3] = Antiproliferative activity against human ES2 cells after 48 hrs by MTT assay; assay type: functional, cell-based; details: ES-2, 48 h; summary of the method: as §2
HeLa [4] = assay: Antiproliferative activity against human HeLa cells after 48 hrs by MTT assay; assay type: functional, cell-based; summary of the method: as §2
K562 = assay: Antiproliferative activity against human K562 cells after 48 hrs by MTT assay; assay type: functional, cell-based; details: K562, 48 h; summary of the method: as §2
MCF7 = assay: Antiproliferative activity against human MCF7 cells after 48 hrs by MTT assay; assay type: functional, cell-based; details: MCF7, 48 h; summary of the method: as §2
MDA-MB-231 = assay: Antiproliferative activity against human MDA-MB-231 cells after 48 hrs by MTT assay; assay type: functional, cell-based; details: MDA-MB-231, 48 h; summary of the method: as §2
HeLa [5] = assay: Anticlonogenic activity against human HeLa cells treated for 24 hrs measured after 2 weeks by crystal violet staining based inverted microscopic method; assay type: functional, cell-based
Summary of the method: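 HeLa cells seeded at 500 per well, exposed to compound 24 h, then grown 2 weeks at 37 °C, 5% CO₂. Washed with PBS, methanol-fixed 15 min, stained 0.1% crystal violet 10 min; colonies of more than 50 cells counted under inverted microscope to give inhibition rate.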

HeLa [6] = assay: Anti-invasive activity against human HeLa cells at 1 uM after 24 hrs using crystal violet staining by inverted microscopic based transwell chamber assay; assay type: functional, cell-based
Summary of the method: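 Transwell chambers, 8 μm pore, upper side precoated with Matrigel. 1×10⁵ HeLa cells seeded with compound (1 μM) in RPMI1640 with 1% FBS; lower chamber 10% FBS as chemoattractant. After 24 h at 37 °C, non-invaded cells swabbed off; membranes methanol-fixed 10 min, stained 0.5% crystal violet, counted microscopically.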

[7] = Cytotoxicity against HUVEC after 48 hrs by MTT assay; assay type: cell-based; details: human, HUVEC cells; summary of the method: as §2
HUVEC = assay: Anti-angiogenic activity against HUVEC assessed as reduction in tube formation at 1 uM after 8 hrs by inverted microscopic method; assay type: functional, cell-based; details: Homo sapiens
Summary of the method: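 Matrigel-coated wells gelled 30 min at 37 °C, 5% CO₂; 1×10⁵ HUVECs per well seeded in growth medium together with compound at 1 μM, vehicle control included. Incubated 8 h at 37 °C, 5% CO₂; capillary-like tube networks imaged under inverted microscope and quantified.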

Thoracic aorta = assay: Anti-angiogenic activity against Sprague-Dawley rat thoracic aorta assessed as reduction in microvessel outgrowth arising fron aortic rings at 5 uM after 6 days by inverted microscopic method; assay type: functional, tissue-based
Summary of the method: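 Thoracic aortas from 6-week-old male Sprague Dawley rats, perivascular tissue removed, cut into ~1 mm rings and embedded in Matrigel-coated wells. Rings treated with compound at 5 μM, vehicle control included, 6 days at 37 °C, 5% CO₂. Microvessel outgrowth imaged by inverted microscope; inhibition rate counted.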

HeLa [8] = assay: Nitric oxide releasing activity in human HeLa cells assessed as nitrite accumulation at 100 uM after 5 hrs by Griess reagent based colorimetric assay; assay type: ADME, cell-based
Summary of the method: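 HeLa cells (1×10⁵ per well) incubated 5 h with compound at 100 μM. Cell-free supernatant mixed 1:1 with Griess reagent for 10 min; absorbance at 540 nm; nitrite quantified against NaNO₂ standard curve.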

HeLa [9] = assay: Antimigratory activity against human HeLa cells at 1 uM after 24 hrs using crystal violet staining by inverted microscopic based transwell chamber assay; assay type: functional, cell-based
Summary of the method: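 Uncoated Transwell chambers, 8 μm pore. 5×10⁴ HeLa cells seeded in upper chamber with compound (1 μM) in RPMI1640 containing 1% FBS; 10% FBS below as chemoattractant. 24 h at 37 °C; upper-side cells removed, membrane methanol-fixed 10 min, 0.5% crystal violet stained, migrated cells counted under inverted microscope.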

H22 = assay: Antitumor activity against […] xenografted in Kunming mouse assessed as increase in mouse survival rate at 100 mg/kg/day, ig once daily for 10 days relative to control; assay type: functional
Summary of the method: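 Female Kunming mice (20±2 g, 4–6 weeks), randomized 10 per group, were inoculated subcutaneously with H22 cells (4 × 10⁷/mL) on day 0. Dosing was intragastric, once daily for ten days, with a PBS/5% DMSO vehicle group and a positive-control group. Body weight was recorded before each dose, and survival was checked daily. Mean survival time was compared with vehicle.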

Mus musculus [10] = assay: Toxicity in Kunming mouse xenografted with […] assessed as increase in body weight at 100 mg/kg/day, ig once daily for 10 days; assay type: organism-based; details: in vivo, po, 240 h
Summary of the method: (§3)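 Female Kunming mice (20±2 g, 4–6 weeks), 10 per group, inoculated subcutaneously with H22 cells (4×10⁷/mL) on day 0. Compound 100 mg/kg/day given intragastrically once daily for 10 days; vehicle PBS with 5% DMSO. Body weight recorded before each dose; survival monitored daily.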

HeLa [11] = assay: Antimigratory activity against human HeLa cells assessed as reduction in wound closure at 1 uM by inverted microscopic method; assay type: functional, cell-based; details: TDE = time-dependent effect
Summary of the method: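 2×10⁵ HeLa cells per well grown to confluence; pipette tip scratch made, cells treated with 1 μM compound and allowed to migrate; wound imaged by inverted microscope at 0, 12, 24 and 48 h, wound closure quantified.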

Mus musculus [12] = assay: Toxicity in Kunming mouse xenografted with […] assessed as decrease in body weight at 100 mg/kg/day, ig once daily for 10 days; assay type: organism-based; details: in vivo, po, 240 h; summary of the method: as §3

IC50 [1] [µM] | IC50 [2] [µM] | IC50 (A549) [µM] | IC50 (HeLa [4]) [µM] | IC50 (K562) [µM] | IC50 (MCF7) [µM] | IC50 (MDA-MB-231) [µM] | Nitrite concentration (HeLa [8]) [µM] | Structure (SMILES) | IC50 [3] [µM] | Activity (HeLa [5]) | Activity (HeLa [6]) | CC50 at 48 h [7] [µM] | Activity (HUVEC) | Activity (Thoracic aorta) | Activity (HeLa [9]) | Activity (H22) | Activity (Mus musculus [10]) | Activity (HeLa [11]) | Activity (Mus musculus [12])
0.414 | 0.524 | 25.6 | 14.1 | 11.2 | 23.4 | 16.5 | 25.51 | COc1ccc(/C=C/C(=O)N2C[C@@H](NC(=O)c3cccc4no[n+]([O-])c34)C[C@H]2C(=O)NO)cc1OC | 17.4 | Active | Active | 42.3 | Active | inactive | – | – | – | – | –
0.345 | 0.388 | 13.2 | 6.49 | 4.61 | 10.7 | 9.81 | 33.11 | COc1ccc(/C=C/C(=O)N2C[C@@H](NC(=O)c3ccc4no[n+]([O-])c4c3)C[C@H]2C(=O)NO)cc1OC | 14.1 | Active | Active | 36.3 | Active | Active | – | – | – | – | –

The next lines start with the molecule.

Structure (SMILES) | IC50 [1] [µM] | IC50 [2] [µM] | IC50 (A549) [µM] | IC50 (HeLa [4]) [µM] | IC50 (K562) [µM] | IC50 (MCF7) [µM] | IC50 (MDA-MB-231) [µM] | Nitrite concentration (HeLa [8]) [µM] | IC50 [3] [µM] | Activity (HeLa [5]) | Activity (HeLa [6]) | CC50 at 48 h [7] [µM] | Activity (HUVEC) | Activity (Thoracic aorta) | Activity (HeLa [9]) | Activity (H22) | Activity (Mus musculus [10]) | Activity (HeLa [11]) | Activity (Mus musculus [12])
O=C(N[C@H]1C[C@@H](C(=O)NO)N(S(=O)(=O)c2ccc(Oc3ccccc3)cc2)C1)c1cccc2no[n+]([O-])c12 | 0.182 | 0.242 | 21.5 | 7.24 | 4.58 | 13 | 4.19 | 27.87 | 8.26 | Active | Active | 37.2 | Active | inactive | – | – | – | – | –
COc1ccc(/C=C/C(=O)N2C[C@@H](NC(=O)c3cccnc3)C[C@H]2C(=O)NO)cc1OC | 0.266 | 0.36 | 78.2 | 185 | > 200 | > 200 | > 200 | – | > 200 | Active | Active | 39.8 | Active | Active | Active | Active | Toxic | – | –
O=C(N[C@H]1C[C@@H](C(=O)NO)N(S(=O)(=O)c2ccc(Oc3ccccc3)cc2)C1)c1ccc2no[n+]([O-])c2c1 | 0.102 | 0.162 | 5.1 | 3.82 | 3.56 | 4.19 | 7.01 | 34.43 | 7.47 | Active | Active | 32.5 | Active | Active | Active | 40.48% | – | Tde | Toxic
